# Fewer inactive variants are shown than the library holds.
# B1: tRNA (parent)
# chain: GUUCCGUUGGCGUAAUGGUAACGCGUCUCCCUCCUAAGGAGAAGACUGCGGGUUCGAGUCCCGUACGGAACG
# Variants of: B1
# Experiment: yeast fitness relative to wild type (ratio to wild type); higher = fitter; tRNA-Arg(CCU), competitive growth, 37 C, YPD
# Summary of the method: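 The tRNA-Arg(CCU) gene variants were made by chemical synthesis with a 3% per-site mutation rate at 69 sites and inserted at the native genomic locus of Saccharomyces cerevisiae. After pooling, the strains were competed in YPD at 37°C for 24 hours in six parallel replicates. Gene amplicons from the start population and each end population were read by 100-nucleotide paired-end sequencing, and Darwinian fitness relative to wild type was taken from genotype frequency changes. Genotypes needed ≥ 100 starting reads, and estimates < 0.5 were set to 0.5.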
row,Variant,yeast fitness
1,GUUCCGUUGGCGUAAUGAUAACGCGUCUCCCUCCAAAGGGGAAGACUGCGGGUUCGAGUCUCGUACGGAACG,≤ 0.5
2,GUUCCGUUGGCGUAAUGCUAACGCGUCUCCCUCCUAAGGAGAUGACUGCGGGUUCGAGUCCCGUACGGAACG,0.674
3,GUUCCGUUGGCGUAAUGAUAACGCGUCUCCCUCCUAAGGAGAAGACUGCGGGGUCGAGUCCCGUACGGAACG,≤ 0.5
4,GUUCCGUUGGCGUAAUGAUAACGCGUCCCCCUCCUAAGGAGAAGACUGCUGGUUCGAGUCCCGUACGGAACG,≤ 0.5
5,GUUCCGUUGGCGUAAUGCUAACGCGUCUCCCUCCUAAGGAGCAGACUGCGGGUACGAGUCCCGUACGGAACG,≤ 0.5
6,GUUCCGUUGGCGUAAUGAUAACGCGUCUCCCUCCUAAGGAGAAGACUGCGGGAUCGAGUCCGGUACGGAACG,≤ 0.5
7,GUUCCGUUGGCGUAAUGCUGACGCGUCUACCUCCUAAGGAGAAGACUGCGGGUUCGAGUCCCGUACAGAACG,≤ 0.5
8,GUUCCGUUGGCGUAAUGCUAACGCGUCUCCCUCCUAAGGAGAAGUCUGCGGGUUCUAGUCCCGAACGGCACG,0.786
9,GUUCCGUUGGCGUAAUGAAAACGCGUCUCCCUCCUAAGGAGAAGACUGCGGGUUCGAGUCGCGUACGGAACG,≤ 0.5
10,GUUCCGUUGGCGUAAUGCUAUCGCGUUUCCCUCCUAAGGAGAAGACUGCGGGUUCGAGUCCCGUACGGAACG,≤ 0.5
11,GUUCCGUUGGCGUAAUGCUAUCGUGUCACCCUCCUAAGGAGAAGACUGCGGGUUCGAGUCCCGUACGGAACG,0.629
12,GUUCCGUUGGCGUAAUGCUAACGCGUCUCCCUCCUAAGGAGAAGGCUGCUGGAUCGAGUCCCGUACGGAACG,≤ 0.5
13,GUUCCGUUGGCGUAAUGCUGACGCGUCUACCUCCUAAGGAGAAGACUGUGGGUUCGAGUCCCGUACGGAACG,≤ 0.5
14,GUUCCGUUGGCGUAAUGAUAACGCGUCUCCCCCCUAAGGAGAAGACUGCGGGUUCGAGUCCCGUGCGGAACG,0.535
15,GUUCCGUUGGCGUAAUGCUUACGCGUCUCCCUCUUAAGGCGAAGACUGUGGGUUCGAGUCCCGCAUGGAACG,0.549
16,GUUCCGUUGGCGUAAUGCUAACGCGUCUCCCUCCUAAGGUGAAGACUGCGGGUUCGAGUCCCGUACGGAGCG,0.632
17,GUUCCGUUGGCGUAAUGAUAACGCGUCUCCCACCUAAGGAGAAAACUGCGGGUUCGAGUCCCGUCCGGAACG,≤ 0.5
18,GUUCCGUUGGCGUAAUGCUAACGCGUCUCCCUCCUAAGGAGAAGACUGCGGGUUCGAGUCCCGUCCGAAACG,≤ 0.5
19,GUUCCGUUGGCGUAAUGCUAACGCGUCUCCCUCCUUAGGAGAAGACUGCGGGUUCGAGUCACCUACGGAACG,≤ 0.5

row,Variant,yeast fitness
1,GUUCCGUUGGCGUAAUGCUAACGCGUCUCCCUCCUGAGGAGAAGACUGCGGGUUCGAGUCACGUACGGAACG,≤ 0.5
2,GUUCCGUUGGCGUAAUGCUACCGCGUCUCGCUCCUAAGGAGAAGAGUGCGGGUUCGAGUCCCGUACGGAACG,≤ 0.5
3,GUUCCGUUGGCGUAAUGCUAACGCGUCUCCCUCCUAAGGAGAAGACUGCGGGUUCGAGUCCCGUACGGAACG,0.659
4,GUUCCGUUGGCGUAAUGAUAACGCGUCUCCCUCCUAAGGAGAAGACUGCGGGUACGAGUCCCGUACGGAACG,0.597
5,GUUCCGUUGGCGUAAUGCUAACGCGUCUCCCUCCUACGGAGAAGACUGGGGGUUCGAGUCCCGUACGGAACG,0.663
6,GUUCCGUUGGCGUAAUGCUAAAGCGUCUCCCUCCUAAGGAGAAGCUUGCGGGUUCGAGUCCCGUCCGGAACG,≤ 0.5
7,GUUCCGUUGGCGUAAUGCUAACGCGUCUCCCUCCUUAGGAGAAGACUGCGGGUUCGAGUCCCGUACGGAACG,0.551
8,GUUCCGUUGGCGUAAUGCUAACGCGUCUCCCUCCUGAGGAGAAGACUGCGGGUUCGAGUCCCGUACGGAACG,0.769
9,GUUCCGUUGGCGUAAUGAUAACGCGAUUCCCUCCUAAGGAGAAGACUGUGGGUUCGAAUCCCGUGCGGAACG,≤ 0.5
10,GUUCCGUUGGCGUAAUGCUAACGCGUCUCCCUCCUAGGGAGAAGACUGCGGGUUCGAGUCCCGUACGGAACG,0.577
11,GUUCCGUUGGCGUAAUGCUAACGCGUCUCCCUCCUACGGAGAAGACUGCGGGUUCGAGUCCCGUACGGAACG,0.641
12,GUUCCGUUGGCGUAAUGAAAACGCGUCUCCCUCCUAAGGAGAAGACUGCGCGUUCGAGUCCCGCACGGAACG,≤ 0.5
13,GUUCCGUUGGCGUAAUGAUAACGCGUCUCCCACCUAAGGAGAAGACUGCGGGCUCGAGUCCCGUACGGAACG,≤ 0.5
14,GUUCCGUUGGCGUAAUGAUAACGCGUCUCCCUCCUAAGGAGAAGACUGCGGGAUCGAGUCCCGUAUGGAACG,≤ 0.5
15,GUUCCGUUGGCGUAAUGCUAGCGCGUAUCUCUCCUAAAGAGAAGACUGCGGGUUCGAGUCCCGUACGGAACG,0.547
16,GUUCCGUUGGCGUAAUGCUAUCGCGUCUCGCUCCUAAGGAGAAGACUGCGGGUUCGAGUCCCGUACGGCACG,0.555
17,GUUCCGUUGGCGUAAUGCUAACGCGUCUCCCUCCUAAGGAGAAGCCUGCGGGUUCGAGUCCCGUUCGGAACG,≤ 0.5
18,GUUCCGUUGGCGUAAUGCUAACGCGUCUCCCUCCUAAGGAGAAGCCUGCGGGUUCGAGUCCCGUACGGAACG,0.695
